Values joined by “and” are separate entries in the source; they are usually repeats but may differ in a detail not shown here. Equal entries are not always repeated.
System: Fibroblast
Test: Multiplex assay against human fibroblast
Type: toxicity, cell-based
How it was run: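 Live cells were stained at seeding with Hoechst33342, BioTracker Green Microtubule Cytoskeleton Dye, MitoTracker Red and Annexin V Alexa Fluor 680, then imaged on a CQ1 microscope at 37°C and 5% CO2 after compound addition. CellPathfinder machine-learning gating split cells into Hoechst high-intensity objects or normal cells. Normal cells were split into healthy, pyknosed or fragmented nuclei, and pyknosed cells into mitotic or apoptotic. Tubulin, mitochondrial-mass and membrane-permeability phenotypes are per cents of healthy-nucleus cells.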

[1] = 12 h, 1 µM, compound concentration 1 uM
[2] = 12 h, 10 µM, compound concentration 10 uM
[3] = 24 h, 1 µM, compound concentration 1 uM
[4] = 24 h, 10 µM, compound concentration 10 uM
[5] = 48 h, 1 µM, compound concentration 1 uM
[6] = 48 h, 10 µM, compound concentration 10 uM

NC1=NC(=O)/C(=C2\CCNC(=O)c3[nH]c4ccccc4c32)N1
Population Apoptotic (%) [1]: 5.88% and 11.11%
Population Healthy Nuclei (%) [1]: 60.61% and 85.31%
Population Hoechst High Intensity Objects (%) [1]: 0%
Population Membrane Permeable-Phenotype (%) [1]: 2% and 1.91%
Population Mitochondria Different-Phenotype (%) [1]: 8% and 7.66%
Population Mitotic Cells (%) [1]: 94.12% and 88.89%
Population Normal (%) [1]: 100%
Population Pyknosed Nuclei (%) [1]: 20.61% and 11.02%
Population Tubulin-Different-Phenotype (%) [1]: 10% and 11.48%
Total Cell Count [1]: 165 and 245
Population Fragmented Nuclei (%) [2]: 8.29% and 5.11%
Population Healthy Nuclei (%) [2]: 63.9% and 72.73%
Population Hoechst High Intensity Objects (%) [2]: 0%
Population Membrane Permeable-Phenotype (%) [2]: 3.82% and 2.34%
Population Mitochondria Different-Phenotype (%) [2]: 7.63% and 9.38%
Population Mitotic Cells (%) [2]: 92.98% and 76.92%
Population Normal (%) [2]: 100%
Population Pyknosed Nuclei (%) [2]: 27.8% and 22.16%
Population Tubulin-Different-Phenotype (%) [2]: 9.92% and 14.06%
Total Cell Count [2]: 205 and 176
Population Apoptotic (%) [3]: 10% and 14.71%
Population Fragmented Nuclei (%) [3]: 10% and 5.2%
Population Healthy Nuclei (%) [3]: 73.33% and 81.2%
Population Hoechst High Intensity Objects (%) [3]: 0%
Population Membrane Permeable-Phenotype (%) [3]: 6.06% and 1.48%
Population Mitochondria Different-Phenotype (%) [3]: 3.79% and 8.37%
Population Mitotic Cells (%) [3]: 90% and 85.29%
Population Normal (%) [3]: 100%
Population Pyknosed Nuclei (%) [3]: 16.67% and 13.6%
Population Tubulin-Different-Phenotype (%) [3]: 12.12% and 11.33%
Total Cell Count [3]: 180 and 250
Population Apoptotic (%) [4]: 4.92% and 12.82%
Population Fragmented Nuclei (%) [4]: 6.84% and 5.46%
Population Healthy Nuclei (%) [4]: 67.09% and 73.22%
Population Hoechst High Intensity Objects (%) [4]: 0%
Population Membrane Permeable-Phenotype (%) [4]: 5.1% and 0%
Population Mitochondria Different-Phenotype (%) [4]: 3.82% and 5.97%
Population Mitotic Cells (%) [4]: 95.08% and 87.18%
Population Normal (%) [4]: 100%
Population Pyknosed Nuclei (%) [4]: 26.07% and 21.31%
Population Tubulin-Different-Phenotype (%) [4]: 12.1% and 15.67%
Total Cell Count [4]: 234 and 183
Population Fragmented Nuclei (%) [5]: 13% and 5%
Population Healthy Nuclei (%) [5]: 83% and 91.25%
Population Hoechst High Intensity Objects (%) [5]: 0%
Population Membrane Permeable-Phenotype (%) [5]: 1.2% and 2.74%
Population Mitotic Cells (%) [5]: 87.5% and 55.56%
Population Normal (%) [5]: 100%
Population Pyknosed Nuclei (%) [5]: 4% and 3.75%
Population Tubulin-Different-Phenotype (%) [5]: 6.02% and 11.42%
Total Cell Count [5]: 200 and 240
Population Apoptotic (%) [6]: 19.05% and 14.29%
Population Fragmented Nuclei (%) [6]: 4.95% and 6.88%
Population Healthy Nuclei (%) [6]: 87.63% and 85.71%
Population Hoechst High Intensity Objects (%) [6]: 0%
Population Membrane Permeable-Phenotype (%) [6]: 0.4% and 4.32%
Population Mitochondria Different-Phenotype (%) [6]: 11.69% and 2.47%
Population Mitotic Cells (%) [6]: 80.95% and 85.71%
Population Normal (%) [6]: 100%
Population Pyknosed Nuclei (%) [6]: 7.42% and 7.41%
Population Tubulin-Different-Phenotype (%) [6]: 6.45% and 14.2%
Total Cell Count [6]: 283 and 189

CCCCC1=NC2(CCCC2)C(=O)N1Cc1ccc(-c2ccccc2-c2nnn[nH]2)cc1 [IRBESARTAN]
Population Apoptotic (%) [1]: 40% and 38%
Population Fragmented Nuclei (%) [1]: 14% and 24%
Population Healthy Nuclei (%) [1]: 67% and 55%
Population Hoechst High Intensity Objects (%) [1]: 1% and 3%
Population Membrane Permeable-Phenotype (%) [1]: 0% and 7%
Population Mitochondria Different-Phenotype (%) [1]: 5% and 2%
Population Mitotic Cells (%) [1]: 59% and 61%
Population Normal (%) [1]: 98% and 96%
Population Pyknosed Nuclei (%) [1]: 17% and 20%
Population Tubulin-Different-Phenotype (%) [1]: 28% and 43%
Total Cell Count [1]: 159 and 187
Population Apoptotic (%) [2]: 60% and 45%
Population Fragmented Nuclei (%) [2]: 11% and 32%
Population Healthy Nuclei (%) [2]: 74% and 48%
Population Hoechst High Intensity Objects (%) [2]: 3% and 7%
Population Membrane Permeable-Phenotype (%) [2]: 3% and 12%
Population Mitochondria Different-Phenotype (%) [2]: 4% and 3%
Population Mitotic Cells (%) [2]: 40% and 54%
Population Normal (%) [2]: 96% and 92%
Population Pyknosed Nuclei (%) [2]: 13% and 18%
Population Tubulin-Different-Phenotype (%) [2]: 37% and 53%
Total Cell Count [2]: 151 and 129
Population Apoptotic (%) [3]: 47% and 31%
Population Fragmented Nuclei (%) [3]: 19% and 25%
Population Healthy Nuclei (%) [3]: 69% and 57%
Population Hoechst High Intensity Objects (%) [3]: 2% and 3%
Population Membrane Permeable-Phenotype (%) [3]: 1%
Population Mitochondria Different-Phenotype (%) [3]: 3% and 0%
Population Mitotic Cells (%) [3]: 52% and 68%
Population Normal (%) [3]: 97% and 96%
Population Pyknosed Nuclei (%) [3]: 10% and 16%
Population Tubulin-Different-Phenotype (%) [3]: 22% and 40%
Total Cell Count [3]: 170 and 183
Population Apoptotic (%) [4]: 56% and 45%
Population Healthy Nuclei (%) [4]: 74% and 47%
Population Hoechst High Intensity Objects (%) [4]: 1% and 2%
Population Membrane Permeable-Phenotype (%) [4]: 3% and 8%
Population Mitochondria Different-Phenotype (%) [4]: 7% and 5%
Population Mitotic Cells (%) [4]: 44% and 55%
Population Normal (%) [4]: 98% and 97%
Population Pyknosed Nuclei (%) [4]: 16%
Population Tubulin-Different-Phenotype (%) [4]: 37% and 60%
Total Cell Count [4]: 155 and 125
Population Apoptotic (%) [5]: 60% and 55%
Population Fragmented Nuclei (%) [5]: 21% and 31%
Population Healthy Nuclei (%) [5]: 69% and 58%
Population Hoechst High Intensity Objects (%) [5]: 3% and 2%
Population Membrane Permeable-Phenotype (%) [5]: 0% and 2%
Population Mitochondria Different-Phenotype (%) [5]: 4% and 1%
Population Mitotic Cells (%) [5]: 40% and 44%
Population Normal (%) [5]: 96% and 97%
Population Pyknosed Nuclei (%) [5]: 8% and 10%
Population Tubulin-Different-Phenotype (%) [5]: 31% and 39%
Total Cell Count [5]: 173 and 178
Population Apoptotic (%) [6]: 61% and 37%
Population Fragmented Nuclei (%) [6]: 14% and 37%
Population Healthy Nuclei (%) [6]: 66% and 48%
Population Hoechst High Intensity Objects (%) [6]: 2% and 0%
Population Membrane Permeable-Phenotype (%) [6]: 1% and 3%
Population Mitochondria Different-Phenotype (%) [6]: 5% and 1%
Population Mitotic Cells (%) [6]: 38% and 62%
Population Normal (%) [6]: 97% and 99%
Population Pyknosed Nuclei (%) [6]: 18% and 13%
Population Tubulin-Different-Phenotype (%) [6]: 38% and 58%
Total Cell Count [6]: 141 and 117

From ChEMBL document CHEMBL5724801, “EUbOPEN Chemogenomics Library - Multiplex” (2024)
